The values below come from ChEMBL document CHEMBL1147849, “Synthesis and recognition of novel isonucleoside triphosphates by DNA polymerases” (Bioorg Med Chem, 2007).

The nature of test [1]: Inhibition of 9 Nm DNA polymerase-mediated DNA synthesis assessed as DNA chain termination. In a few lines:
(§1)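 25-mer template (four variants, each with A, T, G or C at the first target site) annealed to a 5′-FITC 17-mer primer, 20 pmol each. Annealing was done by cooling quickly from 90 to 0 °C in buffer: 10 mM KCl, 10 mM (NH₄)₂SO₄, 20 mM Tris–HCl pH 8.8, 2 mM MgSO₄, 0.1% Triton X-100. Reactions held triphosphate or dNTPs (1 nmol each) and 2 U polymerase, 50 °C, 1.5 h. Products were resolved by denaturing PAGE.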

In another test the test system is Thermus aquaticus. Nature of the test: Inhibition of Thermus acquaticus DNA polymerase-mediated DNA synthesis assessed as DNA chain termination. In a few lines:
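Taq polymerase primer extension: 25-mer template (A, T, G or C at the first target site) and 5′-FITC 17-mer primer, 20 pmol each. Buffer was 50 mM KCl, 10 mM Tris–HCl pH 9.0, 1.5 mM MgCl₂, 0.1% Triton X-100. Triphosphate or dNTPs 1 nmol each, 2 U enzyme, 50 °C for 1.5 h. Read-out by denaturing polyacrylamide gel electrophoresis.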

Test [2] can be described thus: Inhibition of Vent(exo-) DNA polymerase-mediated DNA synthesis assessed as DNA chain termination. Put shortly:
as §1

Test [3] is described as follows: Inhibition of Deep Vent(exo-) DNA polymerase-mediated DNA synthesis assessed as DNA chain termination. Put shortly:
as §1

Test [4] is described as follows: Inhibition of Therminator DNA polymerase-mediated DNA synthesis assessed as DNA chain termination. Put shortly:
as §1

A short description of test [5]: Ratio of Vmax to Km for 9 Nm DNA polymerase. Put shortly: (§2)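 Kinetics with 9°N DNA polymerase at 0.01 U/µL in the supplier's buffer. Primer was annealed to template 2 (T at the target site), 2 µM primer–template complex, with varying concentrations of dATP or the isonucleoside triphosphate.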
The nature of test [6]: Activity of 9 Nm DNA polymerase enzyme. In a few lines:
as §2

The source made the active and inactive calls. No cut-off for these calls is given here.

For `Cc1cn([C@H]2CO[C@@H](CCOP(=O)(O)OP(=O)(O)OP(=O)(O)O)[C@@H]2O)c(=O)[nH]c1=O`, the result (in test [1]; in the test with Thermus aquaticus) was Active.

Turning to `C=CCOC[C@@H]1O[C@@H](COP(=O)(O)OP(=O)(O)OP(=O)(O)O)[C@H](O)[C@H]1n1cc(C)c(=O)[nH]c1=O`, the outcome (in test [1]; with Thermus aquaticus) was Active.

With `Nc1ccn([C@H]2CO[C@@H](CCOP(=O)(O)OP(=O)(O)OP(=O)(O)O)[C@@H]2O)c(=O)n1`, the outcome (in test [1]; with Thermus aquaticus) was Active.

As for `Nc1ncnc2c1ncn2[C@@H]1CO[C@H](COP(=O)(O)OP(=O)(O)OP(=O)(O)O)[C@H]1O`, the outcome in test [2], in test [1] and in test [4] was inactive. The result (with Thermus aquaticus; in test [3]) was Active.

Regarding `Nc1ncnc2c1ncn2[C@H]1C[C@H](O)[C@@H](COP(=O)(O)OP(=O)(O)OP(=O)(O)O)O1`, the Vmax/Km in test [5] came to 8.63e+06 M⁻¹. In test [6], the Michaelis constant (Km) was 0.78 µM and the Vmax was 6.73 %/min.

Take `Nc1nc2c(ncn2[C@H]2CO[C@@H](CCOP(=O)(O)OP(=O)(O)OP(=O)(O)O)[C@@H]2O)c(=O)[nH]1`: the outcome (in test [1]; in the test with Thermus aquaticus) was Active.
